What was measured:
Rattus norvegicus [1] = assay: Effect on circulating testosterone and dihydrotestosterone level in sc dosed Sprague-Dawley rat by radioimmunoassay relative to anastrozole; format: functional
In short: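 Serum testosterone and DHT were measured by RIA in ether extracts of serum (0.5 mL serum, 2 mL diethyl ether, 60 s shaking), without chromatography, in rats dosed at several levels. Relative potency is the ED50 of anastrozole divided by the ED50 of the test agent, where ED50 is the dose giving 50% of the pharmacological response.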

Staphylococcus aureus = assay: Antimicrobial activity against Staphylococcus aureus at 1 to 5 ug/ml by agar well diffusion method; format: functional
In short: (§1)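 Agar well diffusion against bacteria and fungi. Inhibition zone is scored beyond the control: ++ 0.6–1.0 cm, + 0.1–0.5 cm, 0 no inhibition.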

Bacillus subtilis = assay: Antimicrobial activity against Bacillus subtilis at 1 to 5 ug/ml by agar well diffusion method; format: functional; in short: as §1
Pseudomonas aeruginosa = assay: Antimicrobial activity against Pseudomonas aeruginosa at 1 to 5 ug/ml by agar well diffusion method; format: functional; in short: as §1
Escherichia coli = assay: Antimicrobial activity against Escherichia coli at 1 to 5 ug/ml by agar well diffusion method; format: functional; in short: as §1
Rattus norvegicus [2] = assay: Effect on circulating testosterone and dihydrotestosterone level in sc dosed Sprague-Dawley rat by radioimmunoassay; format: functional
In short: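 Rats were given a range of doses of the 5α-reductase inhibitors. Serum testosterone and DHT were measured by radioimmunoassay with specific antisera, without prior chromatography. Serum (0.5 mL) was extracted with 2 mL peroxide-free diethyl ether by shaking for 60 s. Levels were compared with vehicle-treated controls, and ED50 was derived.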

Penicillium italicum = assay: Antimicrobial activity against Penicillium italicum at 1 to 5 ug/ml by agar well diffusion method; format: functional; in short: as §1
Rattus norvegicus [3] = organism: Rattus norvegicus; assay: Acute toxicity in albino rat; format: organism-based; details: in vivo
In short: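 Male albino rats received injections of increasing doses. LD50 and LD90, the doses killing 50% and 90% of the animals, were calculated by the Austen and Brocklehurst method.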

Aspergillus fumigatus = assay: Antimicrobial activity against Aspergillus fumigatus at 1 to 5 ug/ml by agar well diffusion method; format: functional; in short: as §1
Candida albicans = assay: Antimicrobial activity against Candida albicans at 1 to 5 ug/ml by agar well diffusion method; format: functional; in short: as §1
[4] = system: Syncephalastrum racemosum; assay: Antimicrobial activity against Syncephalastrum racemosum at 1 to 5 ug/ml by agar well diffusion method; format: functional; in short: as §1

## CC(C)(C#N)c1cc(Cn2cncn2)cc(C(C)(C)C#N)c1 [ANASTROZOLE]
Rattus norvegicus [1]
  Ratio ED50: 1

## O=C(N[C@H](CO)[C@H](O)c1ccc([N+](=O)[O-])cc1)C(Cl)Cl [CHLORAMPHENICOL]
Staphylococcus aureus
  diameter of the inhibition zone (DIZ): 0.6 cm
Bacillus subtilis
  diameter of the inhibition zone (DIZ): 1.1 cm
Pseudomonas aeruginosa
  diameter of the inhibition zone (DIZ): 1.1 cm
Escherichia coli
  diameter of the inhibition zone (DIZ): 0.6 cm

## Cc1cccc(N/N=C(\C(=O)c2ccc(Cl)cc2)c2nc(C)cc(=O)[nH]2)c1
Rattus norvegicus [1]
  Ratio ED50: 6.264
Rattus norvegicus [2]
  ED50: 0.000174 mg/kg
Staphylococcus aureus
  diameter of the inhibition zone (DIZ): 0 cm
Penicillium italicum
  diameter of the inhibition zone (DIZ): 0 cm
Rattus norvegicus [3]
  LD50: 2.555 mg/kg
  LD90: 3.98654 mg/kg
Bacillus subtilis
  diameter of the inhibition zone (DIZ): 0 cm
Pseudomonas aeruginosa
  diameter of the inhibition zone (DIZ): 0 cm
Aspergillus fumigatus
  diameter of the inhibition zone (DIZ): 0 cm
Candida albicans
  diameter of the inhibition zone (DIZ): 0 cm
Escherichia coli
  diameter of the inhibition zone (DIZ): 0 cm
[4]
  diameter of the inhibition zone (DIZ): 0 cm

## COc1ccc(N/N=C(\C(=O)c2ccc(Cl)cc2)c2nc(C)cc(=O)[nH]2)cc1
Staphylococcus aureus
  diameter of the inhibition zone (DIZ): 0 cm
Penicillium italicum
  diameter of the inhibition zone (DIZ): 0 cm
Bacillus subtilis
  diameter of the inhibition zone (DIZ): 0 cm
Pseudomonas aeruginosa
  diameter of the inhibition zone (DIZ): 0 cm
Aspergillus fumigatus
  diameter of the inhibition zone (DIZ): 0 cm
Candida albicans
  diameter of the inhibition zone (DIZ): 0 cm
Escherichia coli
  diameter of the inhibition zone (DIZ): 0 cm
[4]
  diameter of the inhibition zone (DIZ): 0 cm

## Cc1cc(=O)[nH]c(/C(=N/Nc2ccc(Cl)cc2)C(=O)c2ccc(Cl)cc2)n1
Rattus norvegicus [1]
  Ratio ED50: 1.784
Rattus norvegicus [2]
  ED50: 0.000611 mg/kg
Staphylococcus aureus
  diameter of the inhibition zone (DIZ): 0 cm
Penicillium italicum
  diameter of the inhibition zone (DIZ): 0 cm
Rattus norvegicus [3]
  LD50: 2.34537 mg/kg
  LD90: 3.12376 mg/kg
Bacillus subtilis
  diameter of the inhibition zone (DIZ): 0 cm
Pseudomonas aeruginosa
  diameter of the inhibition zone (DIZ): 0 cm
Aspergillus fumigatus
  diameter of the inhibition zone (DIZ): 0 cm
Candida albicans
  diameter of the inhibition zone (DIZ): 0 cm
Escherichia coli
  diameter of the inhibition zone (DIZ): 0 cm
[4]
  diameter of the inhibition zone (DIZ): 0 cm

## Cc1cc(=O)[nH]c(/C(=N/Nc2ccc([N+](=O)[O-])cc2)C(=O)c2ccc(Cl)cc2)n1
Rattus norvegicus [1]
  Ratio ED50: 2.28
Rattus norvegicus [2]
  ED50: 0.000478 mg/kg
Staphylococcus aureus
  diameter of the inhibition zone (DIZ): 0.6 cm
Penicillium italicum
  diameter of the inhibition zone (DIZ): 0 cm
Rattus norvegicus [3]
  LD50: 2.34523 mg/kg
  LD90: 3.29098 mg/kg
Bacillus subtilis
  diameter of the inhibition zone (DIZ): 0 cm
Pseudomonas aeruginosa
  diameter of the inhibition zone (DIZ): 0 cm
Aspergillus fumigatus
  diameter of the inhibition zone (DIZ): 0 cm
Candida albicans
  diameter of the inhibition zone (DIZ): 0 cm
Escherichia coli
  diameter of the inhibition zone (DIZ): 0.1 cm
[4]
  diameter of the inhibition zone (DIZ): 0 cm

## Cc1cc(=O)[nH]c(/C(=N/Nc2cccc(Cl)c2)C(=O)c2ccc(Cl)cc2)n1
Rattus norvegicus [1]
  Ratio ED50: 1.844
Rattus norvegicus [2]
  ED50: 0.000591 mg/kg
Staphylococcus aureus
  diameter of the inhibition zone (DIZ): 0 cm
Penicillium italicum
  diameter of the inhibition zone (DIZ): 0 cm
Rattus norvegicus [3]
  LD50: 2.13345 mg/kg
  LD90: 2.98032 mg/kg
Bacillus subtilis
  diameter of the inhibition zone (DIZ): 0 cm
Pseudomonas aeruginosa
  diameter of the inhibition zone (DIZ): 0 cm
Aspergillus fumigatus
  diameter of the inhibition zone (DIZ): 0 cm
Candida albicans
  diameter of the inhibition zone (DIZ): 0 cm
Escherichia coli
  diameter of the inhibition zone (DIZ): 0.1 cm
[4]
  diameter of the inhibition zone (DIZ): 0 cm

## CCOC(=O)c1ccc(N/N=C(\C(=O)c2ccc(Cl)cc2)c2nc(C)cc(=O)[nH]2)cc1
Rattus norvegicus [1]
  Ratio ED50: 5.505
Rattus norvegicus [2]
  ED50: 0.000198 mg/kg
Staphylococcus aureus
  diameter of the inhibition zone (DIZ): 0 cm
Penicillium italicum
  diameter of the inhibition zone (DIZ): 0 cm
Rattus norvegicus [3]
  LD50: 2.34133 mg/kg
  LD90: 3.21717 mg/kg
Bacillus subtilis
  diameter of the inhibition zone (DIZ): 0 cm
Pseudomonas aeruginosa
  diameter of the inhibition zone (DIZ): 0 cm
Aspergillus fumigatus
  diameter of the inhibition zone (DIZ): 0 cm
Candida albicans
  diameter of the inhibition zone (DIZ): 0 cm
Escherichia coli
  diameter of the inhibition zone (DIZ): 0 cm
[4]
  diameter of the inhibition zone (DIZ): 0 cm

## CN(C/C=C/C#CC(C)(C)C)Cc1cccc2ccccc12 [TERBINAFINE]
Penicillium italicum
  diameter of the inhibition zone (DIZ): 1.1 cm
Aspergillus fumigatus
  diameter of the inhibition zone (DIZ): 1.1 cm
Candida albicans
  diameter of the inhibition zone (DIZ): 0.6 cm
[4]
  diameter of the inhibition zone (DIZ): 1.1 cm

## Cc1cc(=O)[nH]c(/C(=N/Nc2cccc([N+](=O)[O-])c2)C(=O)c2ccc(Cl)cc2)n1
Rattus norvegicus [1]
  Ratio ED50: 5.798
Rattus norvegicus [2]
  ED50: 0.000188 mg/kg
Staphylococcus aureus
  diameter of the inhibition zone (DIZ): 0.6 cm
Penicillium italicum
  diameter of the inhibition zone (DIZ): 0 cm
Rattus norvegicus [3]
  LD50: 2.55348 mg/kg
  LD90: 3.30012 mg/kg
Bacillus subtilis
  diameter of the inhibition zone (DIZ): 0.1 cm
Pseudomonas aeruginosa
  diameter of the inhibition zone (DIZ): 0 cm
Aspergillus fumigatus
  diameter of the inhibition zone (DIZ): 0 cm
Candida albicans
  diameter of the inhibition zone (DIZ): 0 cm
Escherichia coli
  diameter of the inhibition zone (DIZ): 0.1 cm
[4]
  diameter of the inhibition zone (DIZ): 0 cm

Source: ChEMBL document CHEMBL1629486, “Antimicrobial, antitumor and 5α-reductase inhibitor activities of some hydrazonoyl substituted pyrimidinones” (Eur J Med Chem, 2010)
